Results: article PMC4380538 (Bioorganic & medicinal chemistry, 2015)
Entries after “also recorded” stand apart in the source; their conditions may differ.

Target: T1, hCCK2R (Homo sapiens, UniProt P32239)
T1 sequence (P32239 1-447): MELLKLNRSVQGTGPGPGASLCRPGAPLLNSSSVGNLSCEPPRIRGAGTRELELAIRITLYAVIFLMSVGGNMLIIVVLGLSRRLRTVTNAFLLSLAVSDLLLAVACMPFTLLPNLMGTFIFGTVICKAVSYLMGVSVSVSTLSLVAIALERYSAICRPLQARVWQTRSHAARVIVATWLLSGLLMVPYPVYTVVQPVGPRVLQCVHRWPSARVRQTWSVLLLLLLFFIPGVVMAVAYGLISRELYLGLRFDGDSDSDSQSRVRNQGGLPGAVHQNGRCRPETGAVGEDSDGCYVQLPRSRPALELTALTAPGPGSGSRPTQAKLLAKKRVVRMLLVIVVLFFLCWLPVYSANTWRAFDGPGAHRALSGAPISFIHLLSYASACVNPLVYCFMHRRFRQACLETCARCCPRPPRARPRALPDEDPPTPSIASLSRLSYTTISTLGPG
Test: Competitive binding assay
Settings: against probe 3 (15 nM); concentration range 10^-5 to 10^-12 M
Outline: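 HEK-293 cells engineered to overexpress hCCK2R and hMC4R, kept in selective medium and seeded at 240,000 cells/well in six-well plates (~1 × 10^6 cells at 90% confluence). Medium replaced with test compound (10^-5 to 10^-12 M, twelve levels) plus 15 nM Eu-labelled CCK4 probe in binding buffer for 1 h, 37 °C, CO₂. Cells pelleted and washed three times in basic buffer. DELFIA enhancement for 1 h, 37 °C. Supernatant read by TRF. Ki reported with SEM.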

Row | Structure (SMILES) | Competitive inhibition of probe 3 binding (in words)
1 | NC(=O)[C@H](CO)NC(=O)CCCCCn1cc(CN(Cc2cn(CCCCCC(=O)N[C@@H](CO)C(N)=O)nn2)Cc2cn(CCCCCC(=O)N[C@@H](CO)C(N)=O)nn2)nn1 [Compound 15] | not competitive inhibitors; also recorded: did not interfere with the binding and uptake of probe 3
2 | NC(=O)[C@H](CO)NC(=O)CCCCCn1cc(COc2cc(OCc3cn(CCCCCC(=O)N[C@@H](CO)C(N)=O)nn3)cc(OCc3cn(CCCCCC(=O)N[C@@H](CO)C(N)=O)nn3)c2)nn1 [Compound 16] | not competitive inhibitors; also recorded: did not interfere with the binding and uptake of probe 3
